Test results as given in ChEMBL document CHEMBL1139414, “Conformationally constrained analogues of diacylglycerol. 29. Cells sort diacylglycerol-lactone chemical zip codes to produce diverse and selective biological activities” (J Med Chem, 2008).
Activity calls are given as the source filed them. The rule behind the calls is not given here.

Tests used:
[1] = Selectivity ratio of Ki for mouse PKCalpha to Ki for RasGRP3
[2] = tested on: CHO; assay: Translocation of GFP-tagged mouse PKCdelta from cytosol to membrane compartment of CHO cells by confocal microscopy; type: functional, cell-based; conditions: Cricetulus griseus
Outline: (§1)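 GFP-tagged PKC isoforms overexpressed in CHO cells; live-cell localization followed by confocal microscopy before and after ligand (300 nM). Representative of 2 (PKCβ, ε) or 3 (PKCα, δ) independent experiments.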

[3] = tested on: MCF-10A; assay: Induction of human MCF10A cell motility at 10 uM after 20 hrs by photomicroscopy relative to diacylglycerol-lactone; type: functional, cell-based
Outline: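 MCF-10A cells seeded in a small circular area through a 10-hole manifold; at manifold removal, compound added to a final 10 μM (vehicle 1% v/v DMSO), 37 °C, 5% CO₂. Radial spread imaged over 20 h; radius in microns expressed as a ratio to the radius from the DAG-lactone positive control. Triplicate measurements.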

[4] = tested on: CHO; assay: Translocation of GFP-tagged PKCepsilon from cytosol to membrane compartment of CHO cells by confocal microscopy
[5] = tested on: CHO; assay: Translocation of GFP-tagged PKCbeta from cytosol to membrane compartment of CHO cells; type: functional, cell-based; outline: as §1
[6] = tested on: CHO; assay: Translocation of GFP-tagged PKCalpha from cytosol to membrane compartment of CHO cells by confocal microscopy
[7] = tested on: NK92; assay: Induction of IFN-gamma production in human NK92 cells at 1 ug/mL after 6 hrs by ELISA; type: functional, cell-based
Outline: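 NK92 cells (10⁶ cells/mL) in RPMI with 10% FCS, glutamine and Pen/Strep at 37 °C for 6 h with derivative (1 μg/mL) alone or with IL12 (100 u/10⁶ cells), in duplicate wells. IFN-γ in supernatants by ELISA.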

[8] = biological target: Transcription factor Jun (Mus musculus) (UniProt P05627); assay: Activation of AP1 expressed in BALB/c mouse JB6 cells coexpressing luciferase reportet gene at 100 ng/mL after 18 hrs relative to 12-O-tetradecanoylphorbol-13-O-acetate; type: cell-based
Transcription factor Jun (Mus musculus), sequence (P05627 whole entry): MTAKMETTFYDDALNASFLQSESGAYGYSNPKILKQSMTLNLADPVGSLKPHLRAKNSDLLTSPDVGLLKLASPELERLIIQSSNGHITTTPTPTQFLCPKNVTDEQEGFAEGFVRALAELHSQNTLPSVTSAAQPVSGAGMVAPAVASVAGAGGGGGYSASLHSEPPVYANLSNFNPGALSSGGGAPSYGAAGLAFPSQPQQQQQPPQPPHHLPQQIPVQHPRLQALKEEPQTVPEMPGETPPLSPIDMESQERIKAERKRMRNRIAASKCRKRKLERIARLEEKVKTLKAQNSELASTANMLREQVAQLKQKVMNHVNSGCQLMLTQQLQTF
Outline: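 JB6 P+ cells seeded at 10⁴, transfected with 4x AP-1 luciferase reporter (0.2 μg DNA) using a 3:1 lipid reagent ratio; on day 3 treated with DMSO, TPA (10 ng/mL) or DAG-lactone (100 ng/mL); luciferase read 18 h later. Values normalized to TPA-induced activity; average of 6 independent assays.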

[9] = biological target: Protein kinase C alpha type (Mus musculus, UniProt P20444); assay: Displacement of [3H]PDBu form mouse PKCalpha by scintillation counting
Outline: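 Partially purified mouse PKCα; competition with [³H]PDBU. ID50 obtained by fitting a sigmoidal competition curve and converted to Ki = ID50/(1+L/Kd). Pure compounds tested at 6–7 concentrations; crude library compounds at a single 1 μM concentration. Triplicates per concentration, at least three experiments; mean ± SEM.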

[10] = tested on: LNCaP; assay: Induction of apoptosis in human LnCAP cells pretreated at 10 uM for 16 hrs followed by 20 Gy radiation assessed after 24 hrs post radiation by fluorescence microscopy; type: functional, cell-based
Outline: (§2)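 LNCaP cells in RPMI-1640 with 0.2% human albumin replacing FCS from 24 h before the experiment; pretreated 16 h with compound (10 or 20 μM), then 20 Gy irradiation. Fixed 24 h post radiation, stained with bis-benzimide and scored by fluorescence microscopy; cells with ≥3 apoptotic bodies counted apoptotic. Average of two experiments ± SD.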

[11] = tested on: LNCaP; assay: Induction of apoptosis in human LnCAP cells pretreated at 20 uM for 16 hrs followed by 20 Gy radiation assessed after 24 hrs post radiation by fluorescence microscopy; type: functional, cell-based; outline: as §2
[12] = tested on: LNCaP; assay: Antitumor activity against human LnCAP cells transplanted in Swiss nude mouse assessed as inhibition of tumor growth at 12 mg/kg, ip administered daily 16 hrs prior to 10 Gy radiation during first week followed by 2 injections at 48 hrs intervals during second week assessed after 8 weeks by radioimmunoassay; type: functional, organism-based; set-up: dose 12 mg/kg
Outline: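 Male Swiss nude mice (8–10 weeks) implanted orthotopically in prostate with 3.0×10⁶ LNCaP cells; used when serum PSA was 5.0–15.0 ng/mL. Drug 12 mg/kg i.p. in DMSO, 16 h before each 1 Gy local pelvic fraction (daily, Mon–Fri, total 10 Gy) in week 1, then two injections 48 h apart in week 2. Serum PSA by radioimmunoassay through week 8; mean per group.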

[13] = tested on: LNCaP; assay: Antitumor activity against human LnCAP cells transplanted in Swiss nude mouse assessed as reduction in ataxia telengiectasia mutated gene level at 12 mg/kg, ip administered as 2 injections at 24 hrs intervals assessed after 8 weeks by radioimmunoassay; type: functional, organism-based; set-up: dose 12 mg/kg; conditions: in the assay text read “48 hrs after first injection” for “after 8 weeks”
Outline: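 Orthotopic LNCaP prostate tumors (~100 mm³) in Swiss nude mice; 12 mg/kg i.p., two injections 24 h apart, prostate resected 48 h after first injection. ATM measured in tumor extracts relative to vehicle control.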

For `O=C1OC(CO)(COC(=O)c2ccc([N+](=O)[O-])cc2)C/C1=C\c1ccc([N+](=O)[O-])cc1` (racemic; form 2), the Ratio Ki [1] was 57.

With `CCCCC(CC)C(=O)OCC1(CO)C/C(=C\c2ccc(F)c(Br)c2)C(=O)O1` (racemic; form 2) the Activity [2] was “Active”, the Activity [3] was “Active” and the Activity [4] was “Active”. The Activity [5] was “Active” and the Activity [6] was “Active”.

With `CCCCC(CC)C(=O)OCC1(CO)C/C(=C/c2ccc(Cl)c(F)c2)C(=O)O1` (racemic) the Activity [7] was “Active”, the Activity [8] was “Active” and the Ki [9] was 10.1 nM.

For `CCCC(CCC)C(=O)OCC1(CO)C/C(=C\c2ccc(F)cc2)C(=O)O1` (racemic; form 1), the Activity [10] was “Active”, the Activity [8] was “Active” and the Activity [11] was “Active”.

With `CCC(C(=O)OCC1(CO)C/C(=C\c2ccc(-c3ccc(C(F)(F)F)cc3)cc2)C(=O)O1)c1ccccc1` (racemic; form 2) the Activity [3] was “Active”.

In the case of `CCCC(CCC)C(=O)OCC1(CO)C/C(=C\c2ccc(C(F)(F)F)cc2)C(=O)O1` (racemic; form 1), the Activity [7] is reported as “Active”, the Activity [10] is reported as “Active” and the Activity [12] is reported as “Active”. The Activity [13] was “Active”, the Activity [8] was “Active” and the Activity [11] was “Active”.

In the case of `CCCCC(CC)C(=O)OCC1(CO)C/C(=C\c2ccc(Cl)c(F)c2)C(=O)O1` (racemic; form 2), the Activity [7] is reported as “Active” and the Activity [8] is reported as “Active”.

With `CCCCC(CC)C(=O)OCC1(CO)C/C(=C\c2ccc(Cl)cc2)C(=O)O1` (racemic; form 2) the Activity [7] was “Active” and the Activity [8] was “Active”.
